Data as given in ChEMBL document CHEMBL1152478, “Design, synthesis, and antifungal activity of triazole and benzotriazole derivatives” (2009).
Values after ≈ are worked out from the molar mass of the structure shown.

What was measured:
Type in all cases: functional
[1] = system: Trichophyton mentagrophytes; assay: Antifungal activity against Trichophyton mentagrophytes after 48 hrs by agar dilution method
Method in brief: (§1)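 Clinical isolates, purified and subcultured on SC, SCC and PDA media before testing. Compounds were dissolved as DMSO stocks and diluted into solid medium (PDA) for agar dilution. Inocula for molds and yeast came from 2- to 7-day mature colonies. The read-out was the minimum inhibitory concentration (MIC).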

Microsporum canis = assay: Antifungal activity against Microsporum canis after 48 hrs by agar dilution method; method in brief: as §1
Epidermophyton floccosum = assay: Antifungal activity against Epidermophyton floccosum after 48 hrs by agar dilution method; method in brief: as §1
Trichophyton rubrum = assay: Antifungal activity against Trichophyton rubrum after 48 hrs by agar dilution method; method in brief: as §1
Candida albicans = assay: Antifungal activity against Candida albicans after 48 hrs by agar dilution method; method in brief: as §1

Compound	MIC [1] [µg/mL]	MIC (Microsporum canis) [µg/mL]	MIC (Epidermophyton floccosum) [µg/mL]	MIC (Trichophyton rubrum) [µg/mL]	MIC (Candida albicans) [µg/mL]
CCCCCn1cncn1	64 (≈ 460 µM)	64 (≈ 460 µM)	64 (≈ 460 µM)	64 (≈ 460 µM)	
CCCCCCCCn1nnc2ccccc21	64 (≈ 277 µM)	64 (≈ 277 µM)	32 (≈ 138 µM)	64 (≈ 277 µM)	
COc1ccc(C(c2ccccc2)(c2ccccc2)n2nnc3ccccc32)cc1	64 (≈ 163 µM)		64 (≈ 163 µM)	64 (≈ 163 µM)	
CCCCCCCCn1cncn1	16 (≈ 88.3 µM)	16 (≈ 88.3 µM)	8 (≈ 44.1 µM)	16 (≈ 88.3 µM)	16 (≈ 88.3 µM)
c1ccc(C(c2ccccc2)(c2ccccc2)n2cncn2)cc1	32 (≈ 103 µM)	64 (≈ 206 µM)	1 (≈ 3.21 µM)	64 (≈ 206 µM)	
CCCCCn1nnc2ccccc21	32 (≈ 169 µM)	16 (≈ 84.5 µM)	16 (≈ 84.5 µM)	32 (≈ 169 µM)	32 (≈ 169 µM)
COc1ccc(C(c2ccccc2)(c2ccccc2)n2cncn2)cc1	16 (≈ 46.9 µM)	32 (≈ 93.7 µM)	8 (≈ 23.4 µM)	32 (≈ 93.7 µM)	
COc1ccc(C(c2ccccc2)(c2ccc(OC)cc2)n2nnc3ccccc32)cc1	64 (≈ 152 µM)			32 (≈ 75.9 µM)	
c1ccc(C(c2ccccc2)(c2ccccc2)n2nnc3ccccc32)cc1			64 (≈ 177 µM)	64 (≈ 177 µM)	64 (≈ 177 µM)
Clc1ccccc1C(c1ccccc1)(c1ccccc1)n1ccnc1 [CLOTRIMAZOLE]	0.05 (≈ 0.145 µM)	0.065 (≈ 0.188 µM)	4 (≈ 11.6 µM)	0.5 (≈ 1.45 µM)	4 (≈ 11.6 µM)
OC(Cn1cncn1)(Cn1cncn1)c1ccc(F)cc1F [FLUCONAZOLE]	1 (≈ 3.27 µM)	16 (≈ 52.2 µM)	0.25 (≈ 0.816 µM)	32 (≈ 104 µM)	32 (≈ 104 µM)
